Bioassay records deposited in PubChem by several laboratories.
ZTA DNA inh – counter-screen for EBNA-1 inhibitors: inhibitors of Epstein-Barr virus ZTA | ZTA-DNA binding, fluorescence polarization | P03206 | inhibition, % at 11 µM | hit rate 0.15% among 320,000; in the data active = inhibition above about 33%
Target sequence (P03206 whole entry, looked up): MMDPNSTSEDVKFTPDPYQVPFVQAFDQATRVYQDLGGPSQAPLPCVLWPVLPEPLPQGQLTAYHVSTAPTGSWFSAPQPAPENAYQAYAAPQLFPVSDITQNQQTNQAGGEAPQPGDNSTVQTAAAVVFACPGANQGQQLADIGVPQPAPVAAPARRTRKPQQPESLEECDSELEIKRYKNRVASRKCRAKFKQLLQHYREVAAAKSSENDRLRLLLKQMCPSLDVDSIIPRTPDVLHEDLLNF
PfM18AAP inh – PfM18AAP inhibitors, malaria aminopeptidase, primary screen, biochemical, QFRET, recombinant enzyme; M18 aspartyl aminopeptidase (Plasmodium falciparum 3D7); H-Glu-NHMec fluorogenic cleavage; inhibition, % at 7.35 µM; hit rate 1.2% among 290,000;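 active = inhibition above the campaign mean inhibition over all tested compounds plus 3 SD, cut at about 28% in these data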;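 note: 0% = plate median of test compound wells and 100% = 2 mM ZnCl2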
ALR H2O2 inh – inhibitors of human ALR sulfhydryl oxidase, primary screen, biochemical, H2O2 detection, HRP-luminol luminescence, single point | FAD-linked sulfhydryl oxidase ALR (Homo sapiens), P55789 | hit rate 3.8% among 290,000 | AID 485317, 2010 | inhibition, % (no concentration beside the values) | purified ALR, DTT oxidation;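 active = mean replicate inhibition above about 79%, with every replicate also reaching it, limit read from the data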
Target sequence (P55789 whole entry, looked up): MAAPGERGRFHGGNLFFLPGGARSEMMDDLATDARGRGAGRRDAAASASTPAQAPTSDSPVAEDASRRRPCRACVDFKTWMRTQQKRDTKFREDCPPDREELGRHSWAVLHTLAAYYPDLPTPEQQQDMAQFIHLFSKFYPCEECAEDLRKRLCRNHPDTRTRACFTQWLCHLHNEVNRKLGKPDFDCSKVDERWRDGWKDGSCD
EBNA-1 inh – EBNA-1 DNA-binding inhibitors, primary screen, biochemical, fluorescence polarization. hit rate 0.34% among 300,000. inhibition, % at 14.8 µM; in the data active = inhibition above about 28%
NS3 helicase inh – inhibitors of HCV NS3 helicase, primary screen, biochemical, Cy5 molecular beacon fluorescence; Hepatitis C virus NS3 helicase; NS3 helicase DNA unwinding; hit rate 0.56% among 290,000; inhibition, % at 10.9 µM; AID 1800, 2009;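 active = inhibition above the mean of all tested compounds plus 3 SD, set per campaign, cut at about 35% in these data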;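 note: 0% = DMSO wells and 100% = thioflavine S control wells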
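Compound dosing – single dose, 10.9 µM nominal final, DMSO 0.8% final · System – NS3 helicase fragment of HCV · Buffer or medium – MOPS pH 6.5, MgCl2, DTT, Tween20, BSA · Signal – Cy5 beacon fluorescence read at start and 1 h · Also added – annealed dual-labelled DNA beacon duplex, ATP-started · Schedule – 1 h at 25 °C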
HCV core dimer – inhibitors of HCV core protein dimerization, primary screen, biochemical, TR-FRET, high-throughput. inhibition, % at 5 µM. hit rate 0.33% among 300,000. TR-FRET GST/Flag-core106 dimerization, 1536-well;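 active = inhibition above the mean of all tested compounds plus 3 SD, set per screening campaign, cut at about 45% in these data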
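System: GST-tagged and Flag-tagged HCV core protein residues 1-106 / Input: core106 proteins, GST 13.5 nM and Flag 17 nM / Buffer or medium: KF-containing HEPES buffer, pH 7.45, DTT, CHAPS, BSA / Probe or stimulus: Eu-anti-GST and XL665-anti-Flag labelled anti-tag antibodies / Schedule: 4 h, 22.5 °C incubation / Technique: TR-FRET 671 and 617 nm emission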
Active calls of the source: *; / = no result shown. An excerpt weighted towards active compounds, which were near 5.2% of everything screened.

SMILES | ZTA DNA inh | PfM18AAP inh | ALR H2O2 inh | EBNA-1 inh | NS3 helicase inh | HCV core dimer
COc1ccc(N2CCN(C(=O)CSc3nnnn3C3CC3)CC2)cc1 | -16 | / | 87* | / | / | /
N#CCC(=O)Nc1ccc(C(=O)OCC(=O)N2CCN(C(=O)c3ccco3)CC2)cc1 | / | / | 100* | / | / | /
Oc1ccc(-c2cn3c(n2)SCC3)cc1 | 3 | -2 | 65 | 18 | 6 | -2
CN(CC(=O)Nc1ccccc1Br)C(=O)CN1CCN(c2ccccc2Cl)CC1 | -2 | / | -6 | / | / | /
O=C(NCc1n[nH]c(=S)n1-c1ccccc1)c1ccc(S(=O)(=O)N2CCOCC2)cc1 | 4 | 11 | 91* | -4 | 3 | 3
COc1cc(NC(=O)CN2C(=O)C(c3ccccc3)=NC2(C)C)cc(OC)c1 | -5 | 3 | 97* | 3 | -9 | -1
CCCOC(=S)Nc1ccccc1 | -7 | 1 | -8 | 6 | 0 | -1
Cc1cc(C)c(Nc2cc(S(=O)(=O)O)c(N)c3c2C(=O)c2ccccc2C3=O)c(C)c1 | 52* | 4 | / | 51* | 24 | -13
Cc1c(O)cc2n(c1=O)-c1ccccc1C2(C)C | -5 | 15 | 6 | 4 | 10 | -7
COc1ccc(S(=O)(=O)N2CCN(C(=O)CCNC(=O)c3ccccc3Cl)CC2)cc1 | 6 | / | -1 | / | / | /
C(=N\n1cnnc1)/c1cccs1 | 2 | -3 | -1 | 6 | 5 | 5
CSc1cccc(NC(=O)c2ccc(NC3=NC4CS(=O)(=O)CC4S3)cc2)c1 (stereo not given) | 16 | 6 | 99* | 10 | -2 | -3
CCN(CC)c1ccc(NC(=O)COC(=O)/C=C/c2nc3ccccc3s2)cc1 | -13 | 3 | 99* | -2 | -7 | 10
Nn1c(SCc2ccccc2)nc2ccccc21 | 1 | 6 | -9 | -4 | -2 | 5
COc1ccc2ccccc2c1/C=N/Nc1cccc(C(=O)O)c1 | 3 | 25 | -11 | -1 | 3 | -15
CCOC(=O)/C(C#N)=N/Nc1ccccc1C#N | -5 | -3 | 4 | -12 | 0 | -6
O=C1N[C@@H](Cc2cn(S(=O)(=O)c3c(F)c(F)c(F)c(F)c3F)c3ccccc23)C(=O)N[C@H]1Cc1ccccc1 | 9 | / | -1 | 2 | / | 49*
CCn1c(N)c(C(=O)NCc2ccco2)sc1=S | 17 | -15 | / | 7 | 3 | 3
Cc1cc(C)cc(C(=O)Nn2cnnc2)c1 | -2 | 31* | 22 | -22 | -2 | -4
Cc1cccc(C)c1N=Nc1c(C)cc(O)cc1C | 1 | 4 | 92* | -3 | -4 | -4
CCN1CCN(C(c2cccs2)C(C)NC(=O)C(=O)N2CCCCC2)CC1 (stereo not given) | -2 | 6 | -5 | -8 | 4 | -3
Cc1cccc(NC(=O)C2CCCN2S(=O)(=O)c2ccc(Cl)cc2)n1 (stereo not given) | 2 | 0 | -3 | 11 | -2 | -1
CCCCn1c(N)c(N(CCOC)C(=O)c2cccc(-n3cnnn3)c2)c(=O)[nH]c1=O | 19 | / | -6 | 9 | / | 2
CC(=O)N1CCN(C(=O)COC(=O)COc2ccc(C#N)cc2)CC1 | 2 | / | -7 | -2 | / | 5
O=C(NCc1ccco1)c1nn2c(C(F)(F)F)cc(-c3cccs3)nc2c1Br | 14 | 10 | 28 | -11 | 16 | 54*
SMILES | ZTA DNA inh | PfM18AAP inh | ALR H2O2 inh | EBNA-1 inh | NS3 helicase inh | HCV core dimer
CCC(=O)NNc1nc2c(F)cccc2s1 | -13 | 31* | 5 | 3 | -2 | -2
O=C(c1nc2ccccn2c1CN1CCN(c2ccccc2O)CC1)N1CCCC1 | -4 | 10 | 99* | 1 | -5 | -6
Cc1cc(Cl)ccc1OCC(=O)Nc1ccccc1N1CCOCC1 | 8 | -6 | -17 | 9 | -2 | 0
CCN1C(=O)C(F)(CC)C(=O)c2ccccc21 (stereo not given) | -6 | -7 | 12 | 4 | 8 | -3
CCN(CC)C(=N)/C(C#N)=N/Nc1ccc(C)cc1 | -13 | -11 | 99* | 3 | -12 | -11
COc1ccc(NC(=O)c2ccc3ccccc3c2OC)cc1 | -13 | / | -7 | -5 | / | 2
O=C(Nc1ccc(Br)cc1)c1cc(-c2ccncc2)nc2ccccc12 | / | / | -1 | / | / | /
Cn1nccc1C(=O)OCC(=O)Nc1cccc(Cl)c1 | -12 | / | 1 | / | / | /
CCOC(=O)c1c(/N=C/c2cccc([N+](=O)[O-])c2O)sc(C)c1C | 0 | 12 | 86* | 3 | 15 | 7
Cc1ccc(-c2c[n+](Cc3ccc(Cl)c(Cl)c3)c3n2CCC3)cc1 | 1 | 1 | -23 | -11 | -48 | -6
Cc1ccnc2nc(C(=O)OCC(=O)N(Cc3ccccc3)C(C)C)nn12 | / | / | 25 | / | / | /
Cc1ccc(-c2cc(C(=O)NN3CCOCC3)c3cc(Br)ccc3n2)o1 | -5 | -28 | / | -1 | 9 | 7
Cc1cccc2nc(-c3ccco3)c(Nc3ccc4c(c3)OCCO4)n12 | 13 | -1 | 95* | -15 | 23 | -12
CC(=O)NC(Cc1ccccc1)C(=O)N1CCN(C(=O)c2ccco2)CC1 (stereo not given) | -12 | -1 | -2 | -1 | 0 | -1
CCOc1ccc(NC(=O)CSc2nc(=O)n(Cc3cccnc3)c3c2CCC3)cc1 | -19 | / | 99* | 1 | / | -5
O=c1[nH]c(N/N=C/c2ccc(O)cc2)nc2ccccc12 | 8 | 8 | 95* | 5 | 10 | 3
O=C1CSC(=S)N1N1C(=O)c2cccc([N+](=O)[O-])c2C1=O | -16 | 43* | 17 | -8 | 9 | 0
O=C(C1CCN(S(=O)(=O)c2cccc3cccnc23)CC1)N1CCN(C2CCCC2)CC1 | 9 | -5 | 82* | 14 | -5 | -1
O=C(O)c1cc(N/N=C/c2ccc(-c3ccccc3)cc2)ccc1Cl | / | 8 | 99* | / | -10 | /
CC1CCC/C(=C\Nc2ccc(C(=O)O)c(O)c2)C1=O (stereo not given) | 16 | 26 | 1 | -3 | 13 | 4
COc1ccc(-c2nc(NC(=O)c3ccc(OCC(=O)N4CCOCC4)c(OC)c3)sc2C)cc1 | 14 | 0 | 96* | 0 | -5 | 2
Cc1ccc(C(=O)N2CCN(c3ncccn3)CC2)o1 | 11 | -13 | -1 | 1 | -1 | 0
CCOc1ccc(C2NC(=O)C(C#N)=C(S)N2c2ccc(OC)cc2)cc1OC (stereo not given) | 10 | 1 | 97* | 4 | 7 | 5
C[C@@H]1Cc2c(O)c(O)cc(O)c2C(=O)O1 | 7 | / | 53 | -2 | / | -5
